Results from ChEMBL document CHEMBL4689842, “EUbOPEN Chemogenomics Library wave 1” (2021).
“And” between values parts separate entries of the source, which are not always exact repeats. Equal entries are not always repeated.

Test system: HEK-293T
Assay: Multiplex assay against HEK293T;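 as to Population Tubulin-Different-Phenotype (%): share of the cells with healthy nuclei that show this phenotype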
Assay type: toxicity, cell-based
Settings: human
Method in brief: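 On a CQ1 microscope at 37°C and 5% CO2, live cells were imaged after compound addition. They had been stained at seeding with Hoechst33342, BioTracker Green Microtubule Cytoskeleton Dye, MitoTracker Red and Annexin V Alexa Fluor 680. CellPathfinder machine-learning gating assigned cells to Hoechst high-intensity objects or normal cells, normal cells to healthy, pyknosed or fragmented nuclei, and pyknosed cells to mitotic or apoptotic. Tubulin, mitochondrial-mass and membrane-permeability phenotypes are per cents of healthy-nucleus cells.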

[1] = 12 h, 10 µM, compound concentration 10 uM, replicate 1
[2] = 12 h, 10 µM, compound concentration 10 uM, replicate 2
[3] = 24 h, 10 µM, compound concentration 10 uM, replicate 1
[4] = 24 h, 10 µM, compound concentration 10 uM, replicate 2
[5] = 12 h, 1 µM, compound concentration 1 uM, replicate 1
[6] = 12 h, 1 µM, compound concentration 1 uM, replicate 2
[7] = 24 h, 1 µM, compound concentration 1 uM, replicate 1
[8] = 24 h, 1 µM, compound concentration 1 uM, replicate 2
[9] = 48 h, 1 µM, compound concentration 1 uM, replicate 1
[10] = 48 h, 1 µM, compound concentration 1 uM, replicate 2
[11] = 48 h, 10 µM, compound concentration 10 uM, replicate 1
[12] = 48 h, 10 µM, compound concentration 10 uM, replicate 2

In the case of CN1C(=O)c2sccc2N(C)c2nc(Nc3ccc(S(N)(=O)=O)cc3)ncc21, the “Population Apoptotic (%)” value [1] is reported as 16% and 18%, the “Population Fragmented Nuclei (%)” value [1] is reported as 26% and 12% and the “Population Healthy Nuclei (%)” value [1] is reported as 60% and 76%. For the same molecule, the “Population Hoechst High Intensity Objects (%)” value [1] was 18% and 7%, the “Population Membrane Permeable-Phenotype (%)” value [1] was 4% and 3% and the “Population Mitochondria Different-Phenotype (%)” value [1] was 4% and 2%. The “Population Mitotic Cells (%)” value [1] was 83% and 81%, the “Population Normal (%)” value [1] was 81% and 92% and the “Population Pyknosed Nuclei (%)” value [1] was 13% and 11%. The “Population Tubulin-Different-Phenotype (%)” value [1] was 0%, the “Total Cell Count” value [1] was 672 and 727 and the “Population Apoptotic (%)” value [2] was 8% and 7%. The “Population Fragmented Nuclei (%)” value [2] was 8% and 4%, the “Population Healthy Nuclei (%)” value [2] was 86% and 85% and the “Population Hoechst High Intensity Objects (%)” value [2] was 1% and 2%. For the same molecule, the “Population Membrane Permeable-Phenotype (%)” value [2] was 1% and 0%, the “Population Mitochondria Different-Phenotype (%)” value [2] was 7% and 9% and the “Population Mitotic Cells (%)” value [2] was 91% and 92%. For the same molecule, the “Population Normal (%)” value [2] was 98% and 97%, the “Population Pyknosed Nuclei (%)” value [2] was 4% and 10% and the “Population Tubulin-Different-Phenotype (%)” value [2] was 4% and 1%. For the same molecule, the “Total Cell Count” value [2] was 1564 and 1180, the “Population Apoptotic (%)” value [3] was 19% and 15% and the “Population Fragmented Nuclei (%)” value [3] was 14% and 20%. The “Population Healthy Nuclei (%)” value [3] was 79% and 69%, the “Population Membrane Permeable-Phenotype (%)” value [3] was 5% and the “Population Mitochondria Different-Phenotype (%)” value [3] was 2% and 3%. The “Population Mitotic Cells (%)” value [3] was 80% and 84%, the “Population Normal (%)” value [3] was 95% and 82% and the “Population Pyknosed Nuclei (%)” value [3] was 6% and 10%. For the same molecule, the “Population Tubulin-Different-Phenotype (%)” value [3] was 1%, the “Total Cell Count” value [3] was 894 and 614 and the “Population Apoptotic (%)” value [4] was 6% and 4%. For the same molecule, the “Population Fragmented Nuclei (%)” value [4] was 25% and 12%, the “Population Healthy Nuclei (%)” value [4] was 71% and 80% and the “Population Hoechst High Intensity Objects (%)” value [4] was 2%. For the same molecule, the “Population Membrane Permeable-Phenotype (%)” value [4] was 3% and 1%, the “Population Mitochondria Different-Phenotype (%)” value [4] was 1% and the “Population Mitotic Cells (%)” value [4] was 93% and 95%. For the same molecule, the “Population Normal (%)” value [4] was 97%, the “Population Pyknosed Nuclei (%)” value [4] was 2% and 7% and the “Population Tubulin-Different-Phenotype (%)” value [4] was 4% and 2%. The “Total Cell Count” value [4] was 2712 and 1180.
With CN1CCCC(n2nc(Cc3ccc(Cl)cc3)c3ccccc3c2=O)CC1.Cl (stereo not drawn) [AZELASTINE HYDROCHLORIDE] the “Population Apoptotic (%)” value [5] was 50%, the “Population Fragmented Nuclei (%)” value [5] was 8% and the “Population Healthy Nuclei (%)” value [5] was 42%. The “Population Hoechst High Intensity Objects (%)” value [5] was 9%, the “Population Membrane Permeable-Phenotype (%)” value [5] was 3% and the “Population Mitochondria Different-Phenotype (%)” value [5] was 94%. For the same molecule, the “Population Mitotic Cells (%)” value [5] was 49%, the “Population Normal (%)” value [5] was 90% and the “Population Pyknosed Nuclei (%)” value [5] was 50%. For the same molecule, the “Population Tubulin-Different-Phenotype (%)” value [5] was 84%, the “Total Cell Count” value [5] was 333 and the “Population Apoptotic (%)” value [6] was 40%. The “Population Fragmented Nuclei (%)” value [6] was 6%, the “Population Healthy Nuclei (%)” value [6] was 24% and the “Population Hoechst High Intensity Objects (%)” value [6] was 5%. The “Population Membrane Permeable-Phenotype (%)” value [6] was 4%, the “Population Mitochondria Different-Phenotype (%)” value [6] was 61% and the “Population Mitotic Cells (%)” value [6] was 59%. For the same molecule, the “Population Normal (%)” value [6] was 94%, the “Population Pyknosed Nuclei (%)” value [6] was 69% and the “Population Tubulin-Different-Phenotype (%)” value [6] was 68%. For the same molecule, the “Total Cell Count” value [6] was 190, the “Population Apoptotic (%)” value [1] was 82% and the “Population Fragmented Nuclei (%)” value [1] was 11%. For the same molecule, the “Population Healthy Nuclei (%)” value [1] was 16%, the “Population Hoechst High Intensity Objects (%)” value [1] was 19% and the “Population Membrane Permeable-Phenotype (%)” value [1] was 2%. For the same molecule, the “Population Mitochondria Different-Phenotype (%)” value [1] was 100%, the “Population Mitotic Cells (%)” value [1] was 17% and the “Population Normal (%)” value [1] was 80%. For the same molecule, the “Population Pyknosed Nuclei (%)” value [1] was 72%, the “Population Tubulin-Different-Phenotype (%)” value [1] was 78% and the “Total Cell Count” value [1] was 289. The “Population Apoptotic (%)” value [2] was 89%, the “Population Fragmented Nuclei (%)” value [2] was 5% and the “Population Healthy Nuclei (%)” value [2] was 23%. The “Population Hoechst High Intensity Objects (%)” value [2] was 4%, the “Population Membrane Permeable-Phenotype (%)” value [2] was 3% and the “Population Mitochondria Different-Phenotype (%)” value [2] was 98%. The “Population Mitotic Cells (%)” value [2] was 10%, the “Population Normal (%)” value [2] was 95% and the “Population Pyknosed Nuclei (%)” value [2] was 70%. For the same molecule, the “Population Tubulin-Different-Phenotype (%)” value [2] was 56%, the “Total Cell Count” value [2] was 231 and the “Population Apoptotic (%)” value [7] was 56%. For the same molecule, the “Population Fragmented Nuclei (%)” value [7] was 8%, the “Population Healthy Nuclei (%)” value [7] was 37% and the “Population Hoechst High Intensity Objects (%)” value [7] was 11%. The “Population Membrane Permeable-Phenotype (%)” value [7] was 3%, the “Population Mitochondria Different-Phenotype (%)” value [7] was 92% and the “Population Mitotic Cells (%)” value [7] was 43%. The “Population Normal (%)” value [7] was 88%, the “Population Pyknosed Nuclei (%)” value [7] was 54% and the “Population Tubulin-Different-Phenotype (%)” value [7] was 83%. The “Total Cell Count” value [7] was 353, the “Population Apoptotic (%)” value [8] was 50% and the “Population Fragmented Nuclei (%)” value [8] was 7%. For the same molecule, the “Population Healthy Nuclei (%)” value [8] was 49%, the “Population Hoechst High Intensity Objects (%)” value [8] was 4% and the “Population Membrane Permeable-Phenotype (%)” value [8] was 5%. The “Population Mitochondria Different-Phenotype (%)” value [8] was 66%, the “Population Mitotic Cells (%)” value [8] was 50% and the “Population Normal (%)” value [8] was 95%. For the same molecule, the “Population Pyknosed Nuclei (%)” value [8] was 43%, the “Population Tubulin-Different-Phenotype (%)” value [8] was 74% and the “Total Cell Count” value [8] was 223. The “Population Apoptotic (%)” value [3] was 82%, the “Population Fragmented Nuclei (%)” value [3] was 13% and the “Population Healthy Nuclei (%)” value [3] was 13%. For the same molecule, the “Population Hoechst High Intensity Objects (%)” value [3] was 19%, the “Population Membrane Permeable-Phenotype (%)” value [3] was 0% and the “Population Mitotic Cells (%)” value [3] was 17%. The “Population Normal (%)” value [3] was 80%, the “Population Pyknosed Nuclei (%)” value [3] was 72% and the “Population Tubulin-Different-Phenotype (%)” value [3] was 59%. For the same molecule, the “Total Cell Count” value [3] was 289, the “Population Apoptotic (%)” value [4] was 93% and the “Population Fragmented Nuclei (%)” value [4] was 8%. The “Population Healthy Nuclei (%)” value [4] was 33%, the “Population Hoechst High Intensity Objects (%)” value [4] was 7% and the “Population Membrane Permeable-Phenotype (%)” value [4] was 4%. The “Population Mitochondria Different-Phenotype (%)” value [4] was 100%, the “Population Mitotic Cells (%)” value [4] was 6% and the “Population Normal (%)” value [4] was 92%. For the same molecule, the “Population Pyknosed Nuclei (%)” value [4] was 58%, the “Population Tubulin-Different-Phenotype (%)” value [4] was 38% and the “Total Cell Count” value [4] was 230. The “Population Apoptotic (%)” value [9] was 49%, the “Population Fragmented Nuclei (%)” value [9] was 14% and the “Population Healthy Nuclei (%)” value [9] was 42%. For the same molecule, the “Population Hoechst High Intensity Objects (%)” value [9] was 14%, the “Population Membrane Permeable-Phenotype (%)” value [9] was 3% and the “Population Mitochondria Different-Phenotype (%)” value [9] was 72%. The “Population Mitotic Cells (%)” value [9] was 50%, the “Population Normal (%)” value [9] was 85% and the “Population Pyknosed Nuclei (%)” value [9] was 42%. For the same molecule, the “Population Tubulin-Different-Phenotype (%)” value [9] was 70%, the “Total Cell Count” value [9] was 404 and the “Population Apoptotic (%)” value [10] was 47%. For the same molecule, the “Population Fragmented Nuclei (%)” value [10] was 7%, the “Population Healthy Nuclei (%)” value [10] was 65% and the “Population Hoechst High Intensity Objects (%)” value [10] was 5%. For the same molecule, the “Population Membrane Permeable-Phenotype (%)” value [10] was 6%, the “Population Mitochondria Different-Phenotype (%)” value [10] was 48% and the “Population Mitotic Cells (%)” value [10] was 52%. The “Population Normal (%)” value [10] was 94%, the “Population Pyknosed Nuclei (%)” value [10] was 26% and the “Population Tubulin-Different-Phenotype (%)” value [10] was 71%. For the same molecule, the “Total Cell Count” value [10] was 324, the “Population Apoptotic (%)” value [11] was 79% and the “Population Fragmented Nuclei (%)” value [11] was 20%. For the same molecule, the “Population Healthy Nuclei (%)” value [11] was 6%, the “Population Hoechst High Intensity Objects (%)” value [11] was 27% and the “Population Membrane Permeable-Phenotype (%)” value [11] was 0%. For the same molecule, the “Population Mitochondria Different-Phenotype (%)” value [11] was 100%, the “Population Mitotic Cells (%)” value [11] was 20% and the “Population Normal (%)” value [11] was 72%. For the same molecule, the “Population Pyknosed Nuclei (%)” value [11] was 73%, the “Population Tubulin-Different-Phenotype (%)” value [11] was 38% and the “Total Cell Count” value [11] was 297. The “Population Apoptotic (%)” value [12] was 89%, the “Population Fragmented Nuclei (%)” value [12] was 8% and the “Population Healthy Nuclei (%)” value [12] was 57%. The “Population Hoechst High Intensity Objects (%)” value [12] was 18%, the “Population Mitochondria Different-Phenotype (%)” value [12] was 99% and the “Population Mitotic Cells (%)” value [12] was 10%. The “Population Normal (%)” value [12] was 81%, the “Population Pyknosed Nuclei (%)” value [12] was 34% and the “Population Tubulin-Different-Phenotype (%)” value [12] was 15%. The “Total Cell Count” value [12] was 231.
